pIC50: −log10 of the molar value. The source made the active and inactive calls. The calls are words filed in the database; no cut-off is given here.
How the values were obtained:
HT-29 = assay: Cytotoxicity against human HT-29 cells after 72 hrs by CellTiter 96 Aqueous One Solution reagent based assay; type: functional, cell-based; conditions: HT-29, 72 h
[1] = Inhibition of porcine cortex Na+/K+-ATPase using ATP as substrate after 15 mins by ADP-Glo Reagent based method; parameters: species or system Sus scrofa
In short: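 Enzyme from porcine cerebral cortex in assay buffer, preincubated with compound in DMSO or DMSO alone; ATP added, 15 min reaction. ADP formed was quantified luminescently: 40 min with ADP-Glo reagent, then 60 min with detection reagent (luciferin/luciferase). Concentration-response over a range of concentrations; IC50 derived; triplicate, three independent experiments.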

MDA-MB-231 = assay: Cytotoxicity against human MDA-MB-231 cells after 72 hrs by CellTiter 96 Aqueous One Solution reagent based assay; type: functional, cell-based; conditions: MDA-MB-231, 72 h
MDA-MB-435 = assay: Cytotoxicity against human MDA-MB-435 cells after 72 hrs by CellTiter 96 Aqueous One Solution reagent based assay; type: functional, cell-based; conditions: MDA-MB-435, 72 h
OVCAR-3 = assay: Cytotoxicity against human OVCAR3 cells after 72 hrs by CellTiter 96 Aqueous One Solution reagent based assay; type: functional, cell-based; conditions: OVCAR-3, 72 h
NCI-H1299 = assay: Inhibition of glucose transporter in human NCI-H1299 cells assessed as reduction in [3H]2-deoxy-D-glucose uptake at 30 uM preincubated for 15 mins followed by [3H]2-deoxy-D-glucose addition and measured after 40 mins by liquid scintillation counting method; type: cell-based
In short: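 H1299 NSCLC cells (maintained in DMEM, 25 mM glucose, 10% FBS) serum-starved 1.5 h in FBS-free DMEM, then 30 min in glucose-free KRP buffer. Compound at 30 μM final, 15 min; uptake started with 37 MBq/L 2-deoxy-D-[3H]glucose plus 1 mM glucose (final), 40 min. Stopped with PBS, lysate radioactivity counted. Vehicle negative control, WZB117 positive control; n = 3, Student's t-test versus vehicle.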

SMILES	pIC50 (HT-29)	pIC50 [1]	pIC50 (MDA-MB-231)	pIC50 (MDA-MB-435)	pIC50 (OVCAR-3)	Activity (NCI-H1299)
C[C@H]1O[C@@H](O[C@H]2[C@@H](O)C[C@H](O[C@H]3[C@@H](O)C[C@H](O[C@H]4CC[C@@]5(C)[C@H](CC[C@@H]6[C@@H]5C[C@@H](O)[C@]5(C)[C@H]([C@@H]7CC(=O)O[C@@H]7O)CC[C@]65O)C4)O[C@@H]3C)O[C@@H]2C)C[C@H](O)[C@@H]1O	< 5.00	3.80	< 5.00	< 5.00	< 5.00	
CC(=O)O[C@H]1[C@@H](OC(C)=O)C[C@H](O[C@H]2[C@@H](OC(C)=O)C[C@H](O[C@H]3[C@@H](OC(C)=O)C[C@H](O[C@H]4CC[C@@]5(C)[C@H](CC[C@@H]6[C@@H]5C[C@@H](OC(C)=O)[C@]5(C)[C@@H](C7=CC(=O)OC7)CC[C@]65O)C4)O[C@@H]3C)O[C@@H]2C)O[C@@H]1C	< 5.00		< 5.00	< 5.00	5.09	
CC(=O)O[C@H]1[C@@H](OC(C)=O)C[C@H](O[C@H]2[C@@H](O)C[C@H](O[C@H]3[C@@H](O)C[C@H](O[C@H]4CC[C@@]5(C)[C@H](CC[C@@H]6[C@@H]5C[C@@H](OC(C)=O)[C@]5(C)[C@@H](C7=CC(=O)OC7)CC[C@]65O)C4)O[C@@H]3C)O[C@@H]2C)O[C@@H]1C	< 5.00		< 5.00	< 5.00	5.21	
C[C@]12[C@H](O)CC3=C(CC[C@@H]4C[C@@H](O)CC[C@]34C)[C@H]1CC[C@@H]2C1=CC(=O)OC1	< 5.00		< 5.00	< 5.00	< 5.00	
C[C@H]1O[C@@H](O[C@H]2[C@@H](O)C[C@H](O[C@H]3[C@@H](O)C[C@H](O[C@H]4CC[C@@]5(C)[C@H](CC[C@@H]6[C@@H]5C[C@@H](O)[C@]5(C)[C@@H](C7=CC(=O)OC7)CC[C@]65O)C4)O[C@@H]3C)O[C@@H]2C)C[C@H](O)[C@@H]1O [DIGOXIN]	6.55	6.64	6.51	6.77		inactive
C[C@]12CC[C@H](O)C[C@H]1CC[C@@H]1[C@@H]2C[C@@H](O)[C@]2(C)[C@@H](C3=CC(=O)OC3)CC[C@]12O [DIGOXIGENIN]	5.44		5.49	6.05	5.62	

From ChEMBL document CHEMBL4613252 (J Nat Prod, 2020)
